Test results from ChEMBL document CHEMBL1671683, “Activity of linezolid in an in vitro pharmacokinetic-pharmacodynamic model using different dosages and Staphylococcus aureus and Enterococcus faecalis strains with and without a hypermutator phenotype” (Antimicrob Agents Chemother, 2010).

Legend:
[1] = system: Staphylococcus aureus; assay: Bactericidal activity against 14 hrs peripheral compartment culture samples of Staphylococcus aureus RN4220 MutS2 in two-compartment pharmacokinetic/pharmacodynamic model assessed as effect on bacterial count at 600 mg, bid administered as 0.5 hr infusion; assay type: functional
Summary of the method: (§1)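 An 18-h culture concentrated 50-fold was injected into the peripheral compartment 3 h pre-sampling (~10^8 CFU/ml E. faecalis, 10^9 S. aureus). Counts came from dilution plating (detection limit 2–3 log10 CFU/ml), expressed as Δlog CFU/ml from treatment start. Run in duplicate.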

[2] = system: Staphylococcus aureus; assay: Bactericidal activity against 48 hrs peripheral compartment culture samples of Staphylococcus aureus RN4220 MutS2 in two-compartment pharmacokinetic/pharmacodynamic model assessed as effect on bacterial count at 600 mg, bid administered as 0.5 hr infusion; assay type: functional; summary of the method: as §1
[3] = system: Enterococcus faecalis; assay: Bactericidal activity against 1 hr peripheral compartment culture samples of Enterococcus faecalis ATCC 29212 in two-compartment pharmacokinetic/pharmacodynamic model assessed as effect on bacterial count at 200 mg, bid administered as 0.5 hr infusion; assay type: functional
Summary of the method: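 Two-compartment hollow-fibre model in cation-adjusted, protein-free MH broth, 37°C. Linezolid given as simulated 0.5-h infusion twice daily. Inoculum grown 18 h, concentrated 50-fold and placed in the peripheral compartment 3 h before t0. Peripheral samples at set times counted by dilution plating. First 10-fold dilution not plated, limiting detection to 2–3 log10 CFU/ml. Δlog CFU/ml taken from t0 count. Duplicates.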

[4] = system: Enterococcus faecalis; assay: Bactericidal activity against 24 hrs peripheral compartment culture samples of Enterococcus faecalis ATCC 29212 in two-compartment pharmacokinetic/pharmacodynamic model assessed as effect on bacterial count at 200 mg, bid administered as 0.5 hr infusion; assay type: functional; summary of the method: as §1
[5] = system: Enterococcus faecalis; assay: Bactericidal activity against 48 hrs peripheral compartment culture samples of Enterococcus faecalis ATCC 29212 in two-compartment pharmacokinetic/pharmacodynamic model assessed as effect on bacterial count at 600 mg, bid for every 12 hrs administered as 0.5 hrs infusion; assay type: functional; summary of the method: as §1
[6] = system: Enterococcus faecalis; assay: Bactericidal activity against 14 hrs peripheral compartment culture samples of Enterococcus faecalis Ef1497 in two-compartment pharmacokinetic/pharmacodynamic model assessed as effect on bacterial count at 600 mg, bid administered as 0.5 hr infusion; assay type: functional; summary of the method: as §1
[7] = system: Enterococcus faecalis; assay: Bactericidal activity against 2 hrs peripheral compartment culture samples of Enterococcus faecalis Ef1497 in two-compartment pharmacokinetic/pharmacodynamic model assessed as effect on bacterial count at 800 mg, bid administered as 0.5 hr infusion; assay type: functional; summary of the method: as §1
[8] = system: Enterococcus faecalis; assay: Bactericidal activity against 12.5 hrs peripheral compartment culture samples of Enterococcus faecalis Ef1497 in two-compartment pharmacokinetic/pharmacodynamic model assessed as effect on bacterial count at 800 mg, bid administered as 0.5 hr infusion; assay type: functional; summary of the method: as §1
[9] = system: Enterococcus faecalis; assay: Bactericidal activity against 2 hrs peripheral compartment culture samples of Enterococcus faecalis Ef1497 MutM3 in two-compartment pharmacokinetic/pharmacodynamic model assessed as effect on bacterial count at 600 mg, bid administered as 0.5 hr infusion; assay type: functional; summary of the method: as §1
[10] = Mean residence time in two-compartment pharmacokinetic/pharmacodynamic model at 800 mg, bid administered as 0.5 hrs infusion; assay type: ADME, organism-based; conditions: iv
[11] = Total clearance in two-compartment pharmacokinetic/pharmacodynamic model at 800 mg, bid administered as 0.5 hrs infusion; assay type: ADME, organism-based; conditions: iv
[12] = system: Staphylococcus aureus; assay: Bactericidal activity against 24 hrs peripheral compartment culture samples of Staphylococcus aureus RN4220 in two-compartment pharmacokinetic/pharmacodynamic model assessed as effect on bacterial count at 600 mg, bid administered as 0.5 hr infusion; assay type: functional; summary of the method: as §1
[13] = system: Staphylococcus aureus; assay: Bactericidal activity against 48 hrs peripheral compartment culture samples of Staphylococcus aureus RN4220 in two-compartment pharmacokinetic/pharmacodynamic model assessed as effect on bacterial count at 600 mg, bid administered as 0.5 hr infusion; assay type: functional
Summary of the method: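 An 18-h culture was concentrated 50-fold by centrifugation and injected into the peripheral compartment 3 h before first sampling, giving about 10^9 CFU/ml exponential growth. Linezolid was simulated as a 0.5-h infusion every 12 h. Samples taken from 0 to 48 h were counted by dilution plating on MH agar; the first 10-fold dilution was not plated (detection limit 2–3 log10 CFU/ml). Effect was expressed as Δlog CFU/ml from treatment start. Run in duplicate.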

[14] = system: Staphylococcus aureus subsp. aureus RN4220; assay: AUBC (0 to 24 hrs) in Staphylococcus aureus RN4220MutS2 in two-compartment pharmacokinetic/pharmacodynamic model at 600 mg, bid administered as 0.5 hr infusion for 2 days; assay type: functional
Summary of the method: (§2)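 Hollow-fibre two-compartment model in cation-adjusted, protein-free MH broth at 37°C. Human total-plasma linezolid profile simulated as 0.5-h infusion every 12 h for 48 h. Concentrated 18-h culture injected into the peripheral compartment 3 h before first sample, giving about 10^8 (E. faecalis) or 10^9 (S. aureus) CFU/ml. Viable counts by dilution plating over 0–24 h. Area indices calculated versus growth control curve. Duplicate runs.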

[15] = system: Enterococcus faecalis; assay: AUBC (0 to 24 hrs) in Enterococcus faecalis ATCC 29212 in two-compartment pharmacokinetic/pharmacodynamic model at 600 mg, bid administered as 0.5 hr infusion for 2 days; assay type: functional; summary of the method: as §2
[16] = system: Enterococcus faecalis; assay: ABBC (0 to 24 hrs) in Enterococcus faecalis ATCC 29212 in two-compartment pharmacokinetic/pharmacodynamic model at 200 mg, bid administered as 0.5 hr infusion for 2 days; assay type: functional; summary of the method: as §2
[17] = Tmax in two-compartment pharmacokinetic/pharmacodynamic model at 200 mg, bid administered as 0.5 hr infusion over 24 hrs; assay type: ADME, organism-based; conditions: iv
Summary of the method: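 Two-compartment in vitro hollow-fibre model in cation-adjusted, protein-free Mueller-Hinton broth at 37°C. Human total-plasma linezolid profile simulated as 0.5-h infusion every 12 h for 48 h, computer-controlled syringe pump into central compartment. […] Peripheral samples assayed by validated HPLC-UV (quantification limit 0.39 μg/ml). Tmax read directly from concentration-time profiles. Run in duplicate.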

[18] = Residual concentration at the end of the administration interval in two-compartment pharmacokinetic/pharmacodynamic model at 600 mg, bid administered as 0.5 hr infusion over 24 hrs; assay type: ADME; conditions: in vivo, iv
[19] = AUC in two-compartment pharmacokinetic/pharmacodynamic model at 200 mg, bid administered as 0.5 hr infusion over 24 hrs; assay type: ADME; parameters: dose 200 mg, time < 24 hr; conditions: in vivo, iv
[20] = AUC in two-compartment pharmacokinetic/pharmacodynamic model at 800 mg, bid administered as 0.5 hr infusion over 24 hrs; assay type: ADME; parameters: time < 24 hr, dose 800 mg; conditions: in vivo, iv
[21] = Total clearance in two-compartment pharmacokinetic/pharmacodynamic model at 600 mg, bid administered as 0.5 hr infusion over 24 hrs; assay type: ADME, organism-based; conditions: in vivo, iv
[22] = Apparent volume of distribution in two-compartment pharmacokinetic/pharmacodynamic model at 200 mg, bid administered as 0.5 hr infusion over 24 hrs; assay type: ADME, organism-based; conditions: in vivo, iv
[23] = Volume of distribution at steady state in two-compartment pharmacokinetic/pharmacodynamic model at 200 mg, bid administered as 0.5 hr infusion over 24 hrs; assay type: ADME, organism-based; conditions: iv, read-out: Vdss
[24] = in vitro; conditions: two-compartment pharmacokinetic/pharmacodynamic model, iv, 200 mg
[25] = in vitro; conditions: two-compartment pharmacokinetic/pharmacodynamic model, iv, 600 mg

CC(=O)NC[C@H]1CN(c2ccc(N3CCOCC3)c(F)c2)C(=O)O1 [LINEZOLID]
log10CFU/ml [1]: -0.58
log10CFU/ml [2]: 0.74
log10CFU/ml [3]: 0.14
log10CFU/ml [4]: 0.83
log10CFU/ml [5]: 0.53
log10CFU/ml [6]: 0.13
log10CFU/ml [7]: -0.13
log10CFU/ml [8]: -0.03
log10CFU/ml [9]: -0.05
MRT [10]: 6.55 h
clearance [11]: 287 mL/min
log10CFU/ml [12]: -0.17
log10CFU/ml [13]: 0.32
AUBC [14]: 228.8 log10CFU/ml.hr
AUBC [15]: 217.8 log10CFU/ml.hr
ABBC [16]: 5.11 log10CFU/ml.hr
Tmax [17]: 30 min
Drug uptake [18]: 1.26 µg/mL
AUC at 24 h [19]: 10100 ng·h/mL
AUC at 24 h [20]: 47700 ng·h/mL
clearance [21]: 215 mL/min
Vd [22]: 137 L
Vd [23]: 117 L
half-life at 0.5 h [24]: 403 min
half-life at 0.5 h [25]: 392 min
